Converted amounts (≈) assume the structure as drawn.

For one molecule, MIC, survival and Survival results are on record in ChEMBL document CHEMBL1128448, “Synthesis and antifungal activity of new azole derivatives containing an N-acylmorpholine ring” (1995).

The test system of one assay is Microsporum canis. Put plainly: In vitro evaluation of minimum inhibitory concentration against Microsporum canis 47. Type of assay: functional. In short, it runs like this:
(§1)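 Stocks are 800 μg/mL in 50% ethanol. Each plate gets 10 μL of inoculum at 10^5 cfu/mL. Incubation at 25 °C, 48 h for yeasts and 120 h for dermatophytes and molds. Organisms are ATCC strains or clinical isolates.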

Assay [1] concerns Mus sp. Kind of assay: In vivo evaluation of % survival rate after peroral administration on 5th day at dose 2.5 mg/kg. Type of assay: functional. The conditions noted are these: Mus sp., po.
The subject of assay [2] is Mus sp. Put plainly: In vivo evaluation of % survival rate after peroral administration on 7th day at dose 1 mg/kg. The conditions noted are these: route oral, 1 mg/kg. Type of assay: functional.
In assay [3] the test system is Mus sp. Put plainly: In vivo evaluation of % survival rate after peroral administration on 3rd day at dose 2.5 mg/kg. Type of assay: functional. The following applies: Mus sp., po.
For the next assay, the system named is Pichia kudriavzevii. Kind of assay: In vitro evaluation of minimum inhibitory concentration against Candida krusei 70. In kind it is functional. In outline: as §1
In another assay the test system is Aspergillus fumigatus. Put plainly: In vitro evaluation of minimum inhibitory concentration against Aspergillus fumigatus 33. In kind it is functional. In outline:
as §1

For assay [4], the system named is Mus sp. Put plainly: In vivo evaluation of % survival rate after peroral administration on 9th day at dose 2.5 mg/kg. The conditions noted are these: Mus sp., po. In kind it is functional.
Assay [5] concerns Mus sp. Kind of assay: In vivo evaluation of % survival rate after peroral administration on 9th day at dose 1 mg/kg. In kind it is functional. The following applies: route oral, 1 mg/kg.
The test system of another assay is Aspergillus flavus. Kind of assay: In vitro evaluation of minimum inhibitory concentration against Aspergillus flavus 19. In kind it is functional. In short, it runs like this: as §1
Assay [6] deals with Candida albicans. Put plainly: […] Evaluation of minimum inhibitory concentration against Candida albicans 406. In kind it is functional. In short, it runs like this:
as §1

The subject of the next assay is Kluyveromyces marxianus. Kind of assay: In vitro evaluation of minimum inhibitory concentration against Candida pseudotropicalis 13. Type of assay: functional. In outline:
as §1

The next assay has as its system Nakaseomyces glabratus. Put plainly: In vitro evaluation of minimum inhibitory concentration against Torulopsis glabrata 78. Type of assay: functional. In short, it runs like this: as §1
The subject of assay [7] is Meyerozyma guilliermondii. Put plainly: In vitro evaluation of minimum inhibitory concentration against Candida guilliermondii 26. In kind it is functional. In outline: as §1
Another assay deals with Aspergillus niger. Put plainly: In vitro evaluation of minimum inhibitory concentration against Aspergillus niger 18. Type of assay: functional. In outline: as §1
A further assay deals with Rhodotorula mucilaginosa. Put plainly: In vitro evaluation of minimum inhibitory concentration against Rhodotorula rubra 16. Type of assay: functional. In short, it runs like this:
as §1

The subject of another assay is Trichophyton rubrum. Put plainly: In vitro evaluation of minimum inhibitory concentration against Trichophyton rubrum 90. Type of assay: functional. In short, it runs like this:
as §1

The test system of a further assay is Candida parapsilosis. Put plainly: In vitro evaluation of minimum inhibitory concentration against Candida parapsilosis 61. In kind it is functional. In short, it runs like this: as §1
Assay [8] deals with Candida albicans. Put plainly: In vitro evaluation of minimum inhibitory concentration against Candida albicans 76. Type of assay: functional. In outline: as §1
The subject of assay [9] is Mus sp. Kind of assay: In vivo evaluation of % survival rate after peroral administration on 7th day at dose 2.5 mg/kg. In kind it is functional. The following applies: Mus sp., po.
A further assay relates to Trichophyton benhamiae. Put plainly: In vitro evaluation of minimum inhibitory concentration against Trichophyton mentagrophytes 23. Type of assay: functional, Arthroderma benhamiae. In short, it runs like this: as §1
For the next assay, the system named is Nannizzia gypsea. Put plainly: In vitro evaluation of minimum inhibitory concentration against Microsporum gypseum 22. In kind it is functional. In short, it runs like this:
as §1

Assay [10] deals with Candida albicans. Put plainly: […] Evaluation of minimum inhibitory concentration against Candida albicans 60. Type of assay: functional. In short, it runs like this: as §1
For another assay, the system named is Candida tropicalis. Kind of assay: In vitro evaluation of minimum inhibitory concentration against Candida tropicalis 2.11. In kind it is functional. In outline: as §1

As for `C[C@@H](NC(=O)c1ccc(C(F)(F)F)cc1)[C@](O)(Cn1cncn1)c1ccc(F)cc1F` (racemic), the MIC is above 80 µg/mL with Microsporum canis; above 80 µg/mL against Pichia kudriavzevii; above 80 µg/mL against Aspergillus fumigatus; above 40 µg/mL against Aspergillus flavus; 0.31 µg/mL (≈ 0.704 µM) with Candida albicans [6]; 40 µg/mL (≈ 90.8 µM) with Kluyveromyces marxianus. In addition, the MIC in the assay with Nakaseomyces glabratus was above 80 µg/mL; in assay [7], 2.5 µg/mL (≈ 5.68 µM); in the assay with Aspergillus niger, above 80 µg/mL; against Rhodotorula mucilaginosa, 2.5 µg/mL (≈ 5.68 µM); in the assay with Trichophyton rubrum it was above 40 µg/mL; against Candida parapsilosis, 20 µg/mL (≈ 45.4 µM). Further, the minimum inhibitory concentration (MIC) against Candida albicans [8] is 80 µg/mL (≈ 182 µM); against Trichophyton benhamiae, above 80 µg/mL; with Nannizzia gypsea it was above 80 µg/mL; in the assay with Candida albicans [10], 0.63 µg/mL (≈ 1.43 µM); with Candida tropicalis, 80 µg/mL (≈ 182 µM). The survival at 2.5 mg/kg in the assay with Mus sp. [1], in the assay on Mus sp. [3], with Mus sp. [4] and with Mus sp. [9] was 100% each time. Also, the Survival is 80% with Mus sp. [2] and 60% in the assay on Mus sp. [5].
